Among the data in ChEMBL document CHEMBL1641479, “2-Substituted (S)-2-(3,3-dimethyl-1-oxo-10,10a-dihydroimidazo[1,5-b]isoquinolin-2(1H,3H,5H)-yl)acetic acids: Conformational prediction, synthesis, anti-thrombotic and vasodilative evaluation” (Bioorg Med Chem, 2011) are Activity, inhibition and IC50 values, retold here.

In assay [1] the test system is Rattus norvegicus. Kind of assay: Antithrombotic activity in Wistar rat assessed as thrombus weight at 15 umol/kg, iv (reference value: 28.54 +/- 2.62 mg). The class given is functional.
Assay [2] has as its system Rattus norvegicus. Kind of assay: Antithrombotic activity in Wistar rat assessed as thrombus weight at 15 umol/kg, iv (reference value: 25.99 +/- 2.41 mg). In kind it is functional.
The next assay deals with Aorta. As to the kind of experiment: Inhibition of noradrenaline-induced contraction in Wistar rat thoracic aortic ring assessed as vasorelaxant activity at 300 uM treated after noradrenaline challenge. In kind it is functional. Also noted: scale not given: the % may be the effect or the level left. An outline of the steps:
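Male Wistar rats, 250–300 g, were decapitated and aortic strips were mounted in 37 °C Krebs solution (pH 7.4) gassed with 95% O2/5% CO2, connected to a tension transducer. Strips were contracted with 59 µM noradrenaline, washed, stabilised 30 min, then re-contracted with 59 µM noradrenaline. At peak contraction, compound in ethanol or ethanol alone was added and relaxation was recorded.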

The nature of assay [3]: Antiplatelet activity against pig platelet assessed as inhibition of PAF-induced platelet aggregation at 10 uM by spectrophotometry. In kind it is functional. As to conditions: Sus scrofa. An outline of the steps: (§1)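 Pig blood (six pigs) spun 1000 rpm 10 min for PRP, then 1500 rpm 10 min for PPP; PRP adjusted to 2×10^8 platelets/mL with autologous PPP. Compound (final 100 µM to 1 nM, diluted in NS from DMSO/NS stock) or NS added, then inducer at final PAF 0.1 µM, ADP 10 µM, AA 350 µM or thrombin 0.1 U/mL.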

Assay [4] is described as follows: Antiplatelet activity against pig platelet assessed as inhibition of thrombin-induced platelet aggregation at 10 uM by spectrophotometry. In kind it is functional. As to conditions: Sus scrofa. An outline of the steps: as §1
Assay [5] can be described thus: Antiplatelet activity against pig platelet assessed as inhibition of arachidonic acid-induced platelet aggregation at 10 uM by spectrophotometry. The class given is functional. As to conditions: Sus scrofa. An outline of the steps:
as §1

Assay [6] in a line: Antiplatelet activity against pig platelet assessed as inhibition of ADP-induced platelet aggregation at 10 uM by spectrophotometry. The class given is functional. As to conditions: Sus scrofa. An outline of the steps:
as §1

A short description of assay [7]: Antiplatelet activity against pig platelet assessed as inhibition of ADP-induced platelet aggregation by spectrophotometry. In kind it is functional, cell-based. To be noted: Sus scrofa. The procedure, abridged: as §1
Assay [8] is described as follows: Antiplatelet activity against pig platelet assessed as inhibition of PAF-induced platelet aggregation by spectrophotometry. The class given is functional, cell-based. As to conditions: Sus scrofa. An outline of the steps:
as §1

The nature of assay [9]: Antiplatelet activity against pig platelet assessed as inhibition of thrombin-induced platelet aggregation by spectrophotometry. As to conditions: Sus scrofa. In kind it is functional, cell-based. The procedure, abridged:
as §1

The nature of assay [10]: Antiplatelet activity against pig platelet assessed as inhibition of arachidonic acid-induced platelet aggregation by spectrophotometry. In kind it is functional, cell-based. To be noted: Sus scrofa. An outline of the steps: as §1

SMILES strings stand for the structures. pIC50: −log10 of the molar value. Square brackets hold non-standard residues; d marks the D form. Peptide text beside a SMILES is read from it. Tic = O=C(O)[C@@H]1Cc2ccccc2CN1

For `CCC(C)[C@H](NC(=O)[C@@H]1Cc2ccccc2CN1)C(=O)O` (single isomer, unassigned), in the assay with Rattus norvegicus [1], the Activity came out at 20.03 mg.

Consider `O=C(O)[C@H](CS)NC(=O)[C@@H]1Cc2ccccc2CN1` (H-[Tic]-Cys-OH), for which the Activity with Rattus norvegicus [1] turned out to be 20.91 mg.

For `O=C(O)[C@H](Cc1ccccc1)NC(=O)[C@@H]1Cc2ccccc2CN1` (H-[Tic]-Phe-OH), the Activity in the assay on Rattus norvegicus [1] stood at 19.11 mg.

In the case of `COC(=O)[C@H](CCC(N)=O)N1C(=O)[C@@H]2Cc3ccccc3CN2C1(C)C`, the Activity with Rattus norvegicus [2] is listed as 22.7 mg; with Aorta, 38.61%. In addition, the inhibition at 10 µM was found to be 25.9% in [3], 69% in assay [4], 48.1% in [5] and 31.8% in [6].

With `O=C(O)CNC(=O)[C@@H]1Cc2ccccc2CN1` (H-[Tic]-Gly-OH), the Activity with Rattus norvegicus [1] is listed as 20.24 mg.

Turning to `COC(=O)[C@H](Cc1ccccc1)N1C(=O)[C@@H]2Cc3ccccc3CN2C1(C)C`, the Activity worked out at 20.62 mg in the assay with Rattus norvegicus [2] and 32.18% in the assay with Aorta. Further, the inhibition at 10 µM in assay [3] came out at 56.3%; in [4] it was 57.8%; in [5], 46.8%; in assay [6], 44.5%.

Take `CC(C)[C@H](NC(=O)[C@@H]1Cc2ccccc2CN1)C(=O)O` (H-[Tic]-Val-OH): the Activity with Rattus norvegicus [1] came to 19.2 mg.

Turning to `O=C(O)[C@@H](NC(=O)[C@@H]1Cc2ccccc2CN1)NC1CCC1`, the pIC50 in assay [7] is 6.44; in assay [8], 5.85; in assay [9], 6.73; in assay [10], 6.99. Besides, the Activity in the assay with Rattus norvegicus [1] is recorded as 20.25 mg.

As for `CCC(C)[C@@H](C(=O)OC)N1C(=O)[C@@H]2Cc3ccccc3CN2C1(C)C` (some centres undefined), the Activity is recorded as 13.32 mg in the assay on Rattus norvegicus [2] and 99% in the assay on Aorta. Besides, the inhibition at 10 µM in assay [3] worked out at 51.3%; in [4], 60.9%; in assay [5], 49.4%; in [6], 48.2%.

For `O=C(O)[C@H](Cc1c[nH]cn1)NC(=O)[C@@H]1Cc2ccccc2CN1` (H-[Tic]-His-OH), the Activity in the assay with Rattus norvegicus [1] came out at 20.86 mg.

`COC(=O)[C@H](C(C)O)N1C(=O)[C@@H]2Cc3ccccc3CN2C1(C)C` (some centres undefined): the Activity in the assay on Rattus norvegicus [2] turned out to be 20.01 mg; with Aorta, 35.21%. In addition, the inhibition at 10 µM in assay [3] was 59.9%; in [4], 57.2%; in assay [5], 45%; in assay [6], 46.3%.

For `O=C(O)[C@H](Cc1cc2ccccc2[nH]1)NC(=O)[C@@H]1Cc2ccccc2CN1`, the pIC50 in assay [7] was 6.92; in assay [8] it was 6.18; in assay [9], 6.63; in assay [10] it was 6.43. Moreover, the Activity in the assay on Rattus norvegicus [1] is listed as 21.3 mg.

As for `COC(=O)[C@H](C(C)C)N1C(=O)[C@@H]2Cc3ccccc3CN2C1(C)C`, the Activity with Rattus norvegicus [2] worked out at 15.66 mg; in the assay with Aorta, 54.99%. Further, the inhibition at 10 µM in assay [3] was 34.6%; in assay [4], 30.9%; in assay [5], 32.4%; in [6], 35%.

As for `COC(=O)[C@H](CCCNC(=N)N[N+](=O)[O-])N1C(=O)[C@@H]2Cc3ccccc3CN2C1(C)C`, the Activity was 23.61 mg in the assay with Rattus norvegicus [2] and 6.78% in the assay on Aorta. The inhibition at 10 µM in assay [3] amounted to 65.3%; in assay [4], 31.4%; in [5], 30.6%; in assay [6], 58.4%.

Consider `O=C(O)[C@H](CO)NC(=O)[C@@H]1Cc2ccccc2CN1` (H-[Tic]-Ser-OH), for which, in the assay with Rattus norvegicus [1], the Activity is on record as 23.58 mg.

For the compound `COC(=O)[C@H](C)N1C(=O)[C@@H]2Cc3ccccc3CN2C1(C)C`, the Activity in the assay with Rattus norvegicus [2] is 22.51 mg; in the assay on Aorta it was 34.1%. Moreover, the inhibition at 10 µM in assay [3] was determined as 46.3%; in assay [4], 11.7%; in assay [5], 40.5%; in assay [6], 10.2%.

As to `N=C(N)NCCC[C@H](NC(=O)[C@@H]1Cc2ccccc2CN1)C(=O)O` (H-[Tic]-Arg-OH), the Activity in the assay with Rattus norvegicus [1] is listed as 18.73 mg.

On to `COC(=O)[C@H](Cc1ccc(O)cc1)N1C(=O)[C@@H]2Cc3ccccc3CN2C1(C)C`, for which the Activity was determined as 23.71 mg in the assay with Rattus norvegicus [2] and 15.56% with Aorta. Besides, the inhibition at 10 µM was 59% in assay [3], 25.3% in assay [4], 52.2% in [5] and 53.1% in [6].

As for `COC(=O)[C@H](CC(C)C)N1C(=O)[C@@H]2Cc3ccccc3CN2C1(C)C`, the Activity in the assay on Rattus norvegicus [2] is given as 14.1 mg; in the assay with Aorta, 74.68%. Further, the inhibition at 10 µM in assay [3] came to 29.2%; in [4], 38.3%; in assay [5], 37.5%; in [6], 31.4%.

Consider `CC(C)C[C@H](NC(=O)[C@@H]1Cc2ccccc2CN1)C(=O)O` (H-[Tic]-Leu-OH), for which, in the assay with Rattus norvegicus [1], the Activity came to 20.23 mg.

On to `COC(=O)[C@H](CCSC)N1C(=O)[C@@H]2Cc3ccccc3CN2C1(C)C`, for which the Activity in the assay with Rattus norvegicus [2] is 20.11 mg; in the assay on Aorta it was 43.06%. The inhibition at 10 µM in assay [3] was 31.9%; in assay [4] it was 36.8%; in assay [5] it was 30.1%; in assay [6] it was 34%.

Consider `C[C@H](NC(=O)[C@@H]1Cc2ccccc2CN1)C(=O)O` (H-[Tic]-Ala-OH), for which the Activity in the assay with Rattus norvegicus [1] amounted to 21.4 mg.

As for `COC(=O)[C@H](CC(N)=O)N1C(=O)[C@@H]2Cc3ccccc3CN2C1(C)C`, the Activity in the assay on Rattus norvegicus [2] is listed as 19.54 mg; with Aorta, 47.89%. Further, the inhibition at 10 µM in [3] amounted to 25.8%; in [4] it was 19.8%; in assay [5] it was 30.1%; in assay [6], 33.9%.

Turning to `O=C(O)[C@H](Cc1ccc(O)cc1)NC(=O)[C@@H]1Cc2ccccc2CN1` (H-[Tic]-Tyr-OH), the Activity with Rattus norvegicus [1] stood at 19.31 mg.

Consider `COC(=O)[C@H](CS)N1C(=O)[C@@H]2Cc3ccccc3CN2C1(C)C`, for which the results for the Activity with Rattus norvegicus [2] and with Aorta were 12.9 mg and 96.3%, respectively. Also, the inhibition at 10 µM in [3] was determined as 53.7%; in [4], 30.8%; in assay [5], 60.7%; in assay [6], 68.9%.

On to `C[C@@H](O)[C@H](NC(=O)[C@@H]1Cc2ccccc2CN1)C(=O)O` (H-[Tic]-Thr-OH), for which the Activity with Rattus norvegicus [1] was 21.25 mg.

Turning to `NCCCC[C@H](NC(=O)[C@@H]1Cc2ccccc2CN1)C(=O)O` (H-[Tic]-Lys-OH), in the assay on Rattus norvegicus [1], the Activity was 21.28 mg.

For `COC(=O)[C@H](CCCCNC(=O)OCc1ccccc1)N1C(=O)[C@@H]2Cc3ccccc3CN2C1(C)C`, the Activity in the assay with Rattus norvegicus [2] was 17.14 mg; with Aorta, 68.21%. Also, the inhibition at 10 µM in [3] amounted to 11.2%; in [4], 18.4%; in assay [5], 33.7%; in [6] it was 20.9%.

In the case of `NC(=O)C[C@H](NC(=O)[C@@H]1Cc2ccccc2CN1)C(=O)O` (H-[Tic]-Asn-OH), the Activity in the assay with Rattus norvegicus [1] came to 20.24 mg.

On to `COC(=O)C[C@@H](C(=O)OC)N1C(=O)[C@@H]2Cc3ccccc3CN2C1(C)C`, for which the Activity in the assay with Rattus norvegicus [2] was 18.2 mg; with Aorta, 64.09%. Moreover, the inhibition at 10 µM in [3] is 18.6%; in assay [4], 60.1%; in assay [5] it was 57.7%; in assay [6], 24.6%.

On to `NC(=O)CC[C@H](NC(=O)[C@@H]1Cc2ccccc2CN1)C(=O)O` (H-[Tic]-Gln-OH), for which the Activity in the assay on Rattus norvegicus [1] amounted to 22.08 mg.

With `O=C(O)CC[C@H](NC(=O)[C@@H]1Cc2ccccc2CN1)C(=O)O` (H-[Tic]-Glu-OH), the Activity in the assay with Rattus norvegicus [1] is 19.69 mg.

In the case of `COC(=O)CC[C@@H](C(=O)OC)N1C(=O)[C@@H]2Cc3ccccc3CN2C1(C)C`, the Activity in the assay with Rattus norvegicus [2] was 19.9 mg; with Aorta, 42.48%. Also, the inhibition at 10 µM in assay [3] worked out at 45.2%; in assay [4] it was 28%; in [5], 37.4%; in [6], 22.5%.

With `COC(=O)CN1C(=O)[C@@H]2Cc3ccccc3CN2C1(C)C`, the Activity with Rattus norvegicus [2] stood at 15.21 mg; with Aorta it was 75.35%. The inhibition at 10 µM in assay [3] was 44.5%; in [4], 10.9%; in assay [5], 58.9%; in assay [6], 66.1%.

With `CSCC[C@H](NC(=O)[C@@H]1Cc2ccccc2CN1)C(=O)O` (H-[Tic]-Met-OH), the Activity with Rattus norvegicus [1] worked out at 21.74 mg.

As to `O=C(O)C[C@H](NC(=O)[C@@H]1Cc2ccccc2CN1)C(=O)O` (H-[Tic]-Asp-OH), the Activity with Rattus norvegicus [1] is 21.67 mg.

For orientation: inhibition means the percentage by which the read-out fell short of the control. For orientation: pIC50 means the negative decadic logarithm of the IC50, by convention in mol/L.
